Laboratory results taken from ChEMBL document CHEMBL4689842, “EUbOPEN Chemogenomics Library wave 1” (2021).

System: U2OS
Experiment: Multiplex assay against U2OS
Type: toxicity, cell-based
Details: human
Procedure, shortened: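 Cells were classed with CellPathfinder machine-learning gating, first as Hoechst high-intensity objects or normal cells, then (normal cells) as healthy, pyknosed or fragmented nuclei, and finally (pyknosed cells) as mitotic or apoptotic. Staining of live cells at seeding used Hoechst33342, BioTracker Green Microtubule Cytoskeleton Dye, MitoTracker Red and Annexin V Alexa Fluor 680, with imaging on a CQ1 microscope at 37°C and 5% CO2 after compound addition. Tubulin, mitochondrial-mass and membrane-permeability phenotypes are per cents of healthy-nucleus cells.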

[1] = 12 h, 1 µM, compound concentration 1 uM, replicate 1
[2] = 12 h, 1 µM, compound concentration 1 uM, replicate 2
[3] = 12 h, 10 µM, compound concentration 10 uM, replicate 1
[4] = 12 h, 10 µM, compound concentration 10 uM, replicate 2
[5] = 24 h, 1 µM, compound concentration 1 uM, replicate 1
[6] = 24 h, 1 µM, compound concentration 1 uM, replicate 2
[7] = 24 h, 10 µM, compound concentration 10 uM, replicate 1
[8] = 24 h, 10 µM, compound concentration 10 uM, replicate 2
[9] = 48 h, 1 µM, compound concentration 1 uM, replicate 1
[10] = 48 h, 1 µM, compound concentration 1 uM, replicate 2
[11] = 48 h, 10 µM, compound concentration 10 uM, replicate 1
[12] = 48 h, 10 µM, compound concentration 10 uM, replicate 2

In the case of `COC(=O)C1=C(C)NC(C)=C(C(=O)OCCCN2CCC(c3ccccc3)(c3ccccc3)CC2)[C@H]1c1cccc([N+](=O)[O-])c1` [NIGULDIPINE], the “Population Apoptotic (%)” value [1] is reported as 64%, the “Population Fragmented Nuclei (%)” value [1] is reported as 18% and the “Population Healthy Nuclei (%)” value [1] is reported as 58%. The “Population Hoechst High Intensity Objects (%)” value [1] was 11%, the “Population Membrane Permeable-Phenotype (%)” value [1] was 53% and the “Population Mitochondria Different-Phenotype (%)” value [1] was 96%. For the same molecule, the “Population Mitotic Cells (%)” value [1] was 36%, the “Population Normal (%)” value [1] was 88% and the “Population Pyknosed Nuclei (%)” value [1] was 23%. The “Population Tubulin-Different-Phenotype (%)” value [1] was 96%, the “Total Cell Count” value [1] was 893 and the “Population Apoptotic (%)” value [2] was 91%. For the same molecule, the “Population Fragmented Nuclei (%)” value [2] was 6%, the “Population Healthy Nuclei (%)” value [2] was 78% and the “Population Hoechst High Intensity Objects (%)” value [2] was 9%. The “Population Membrane Permeable-Phenotype (%)” value [2] was 66%, the “Population Mitochondria Different-Phenotype (%)” value [2] was 100% and the “Population Mitotic Cells (%)” value [2] was 8%. For the same molecule, the “Population Normal (%)” value [2] was 90%, the “Population Pyknosed Nuclei (%)” value [2] was 15% and the “Population Tubulin-Different-Phenotype (%)” value [2] was 100%. For the same molecule, the “Total Cell Count” value [2] was 945, the “Population Apoptotic (%)” value [3] was 73% and the “Population Fragmented Nuclei (%)” value [3] was 62%. For the same molecule, the “Population Healthy Nuclei (%)” value [3] was 4%, the “Population Hoechst High Intensity Objects (%)” value [3] was 7% and the “Population Mitochondria Different-Phenotype (%)” value [3] was 100%. For the same molecule, the “Population Mitotic Cells (%)” value [3] was 26%, the “Population Normal (%)” value [3] was 92% and the “Population Pyknosed Nuclei (%)” value [3] was 33%. The “Total Cell Count” value [3] was 122, the “Population Apoptotic (%)” value [4] was 76% and the “Population Fragmented Nuclei (%)” value [4] was 67%. The “Population Healthy Nuclei (%)” value [4] was 3%, the “Population Hoechst High Intensity Objects (%)” value [4] was 12% and the “Population Membrane Permeable-Phenotype (%)” value [4] was 100%. The “Population Mitochondria Different-Phenotype (%)” value [4] was 50%, the “Population Mitotic Cells (%)” value [4] was 23% and the “Population Normal (%)” value [4] was 87%. For the same molecule, the “Population Pyknosed Nuclei (%)” value [4] was 29%, the “Population Tubulin-Different-Phenotype (%)” value [4] was 100% and the “Total Cell Count” value [4] was 87. The “Population Apoptotic (%)” value [5] was 76%, the “Population Fragmented Nuclei (%)” value [5] was 17% and the “Population Healthy Nuclei (%)” value [5] was 52%. The “Population Hoechst High Intensity Objects (%)” value [5] was 10%, the “Population Membrane Permeable-Phenotype (%)” value [5] was 76% and the “Population Mitochondria Different-Phenotype (%)” value [5] was 98%. For the same molecule, the “Population Mitotic Cells (%)” value [5] was 23%, the “Population Normal (%)” value [5] was 89% and the “Population Pyknosed Nuclei (%)” value [5] was 30%. The “Total Cell Count” value [5] was 927, the “Population Apoptotic (%)” value [6] was 77% and the “Population Fragmented Nuclei (%)” value [6] was 7%. For the same molecule, the “Population Healthy Nuclei (%)” value [6] was 65%, the “Population Hoechst High Intensity Objects (%)” value [6] was 5% and the “Population Membrane Permeable-Phenotype (%)” value [6] was 96%. The “Population Mitochondria Different-Phenotype (%)” value [6] was 100%, the “Population Mitotic Cells (%)” value [6] was 22% and the “Population Normal (%)” value [6] was 94%. The “Population Pyknosed Nuclei (%)” value [6] was 27%, the “Population Tubulin-Different-Phenotype (%)” value [6] was 100% and the “Total Cell Count” value [6] was 948. The “Population Apoptotic (%)” value [7] was 78%, the “Population Fragmented Nuclei (%)” value [7] was 69% and the “Population Healthy Nuclei (%)” value [7] was 2%. The “Population Hoechst High Intensity Objects (%)” value [7] was 14%, the “Population Membrane Permeable-Phenotype (%)” value [7] was 100% and the “Population Mitochondria Different-Phenotype (%)” value [7] was 100%. For the same molecule, the “Population Mitotic Cells (%)” value [7] was 21%, the “Population Normal (%)” value [7] was 85% and the “Population Pyknosed Nuclei (%)” value [7] was 27%. The “Population Tubulin-Different-Phenotype (%)” value [7] was 100%, the “Total Cell Count” value [7] was 111 and the “Population Apoptotic (%)” value [8] was 100%. The “Population Fragmented Nuclei (%)” value [8] was 40%, the “Population Healthy Nuclei (%)” value [8] was 25% and the “Population Hoechst High Intensity Objects (%)” value [8] was 11%. For the same molecule, the “Population Mitotic Cells (%)” value [8] was 0%, the “Population Normal (%)” value [8] was 88% and the “Population Pyknosed Nuclei (%)” value [8] was 33%. The “Total Cell Count” value [8] was 85, the “Population Apoptotic (%)” value [9] was 78% and the “Population Fragmented Nuclei (%)” value [9] was 23%. For the same molecule, the “Population Healthy Nuclei (%)” value [9] was 39%, the “Population Hoechst High Intensity Objects (%)” value [9] was 12% and the “Population Membrane Permeable-Phenotype (%)” value [9] was 82%. The “Population Mitochondria Different-Phenotype (%)” value [9] was 97%, the “Population Mitotic Cells (%)” value [9] was 21% and the “Population Normal (%)” value [9] was 87%. For the same molecule, the “Population Pyknosed Nuclei (%)” value [9] was 36%, the “Population Tubulin-Different-Phenotype (%)” value [9] was 97% and the “Total Cell Count” value [9] was 922. For the same molecule, the “Population Apoptotic (%)” value [10] was 85%, the “Population Fragmented Nuclei (%)” value [10] was 15% and the “Population Healthy Nuclei (%)” value [10] was 54%. The “Population Hoechst High Intensity Objects (%)” value [10] was 5%, the “Population Membrane Permeable-Phenotype (%)” value [10] was 92% and the “Population Mitochondria Different-Phenotype (%)” value [10] was 100%. For the same molecule, the “Population Mitotic Cells (%)” value [10] was 14%, the “Population Normal (%)” value [10] was 94% and the “Population Pyknosed Nuclei (%)” value [10] was 30%. The “Population Tubulin-Different-Phenotype (%)” value [10] was 100%, the “Total Cell Count” value [10] was 932 and the “Population Apoptotic (%)” value [11] was 81%. The “Population Fragmented Nuclei (%)” value [11] was 69%, the “Population Healthy Nuclei (%)” value [11] was 2% and the “Population Hoechst High Intensity Objects (%)” value [11] was 10%. The “Population Membrane Permeable-Phenotype (%)” value [11] was 100%, the “Population Mitochondria Different-Phenotype (%)” value [11] was 100% and the “Population Mitotic Cells (%)” value [11] was 18%. The “Population Normal (%)” value [11] was 89%, the “Population Pyknosed Nuclei (%)” value [11] was 28% and the “Population Tubulin-Different-Phenotype (%)” value [11] was 100%. For the same molecule, the “Total Cell Count” value [11] was 116, the “Population Apoptotic (%)” value [12] was 100% and the “Population Fragmented Nuclei (%)” value [12] was 17%. For the same molecule, the “Population Healthy Nuclei (%)” value [12] was 28%, the “Population Hoechst High Intensity Objects (%)” value [12] was 18% and the “Population Mitochondria Different-Phenotype (%)” value [12] was 93%. The “Population Mitotic Cells (%)” value [12] was 0%, the “Population Normal (%)” value [12] was 81% and the “Population Pyknosed Nuclei (%)” value [12] was 53%. For the same molecule, the “Total Cell Count” value [12] was 97.
